Test results from ChEMBL document CHEMBL6071151, “Discovery of Inhibitors Targeting Protein-Protein Interaction between Bacterial RNA Polymerase and NusG as Novel Antimicrobials” (J Med Chem, 2024).
Values after ≈ are worked out from the molar mass of the structure shown. Active and inactive are the calls of the source.

Assays:
Enterococcus faecalis = assay: Antimicrobial activity against Enterococcus faecalis ATCC 19433 assessed as reduction in microbial growth measured after 20 hrs by CLSI based broth microdilution method; assay type: functional
In short: (§1)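 Broth microdilution per CLSI in cation-adjusted Mueller-Hinton broth. Two-fold serial dilutions from 256 to 0.25 μg/mL, inoculum about 5 × 10⁵ CFU/mL. Read after 20 h at 37 °C. MIC is the lowest concentration with no visible growth. Run in duplicate.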

Staphylococcus aureus [1] = assay: Antimicrobial activity against Staphylococcus aureus ATCC 25923 assessed as reduction in microbial growth measured after 20 hrs by CLSI based broth microdilution method; assay type: functional; in short: as §1
Staphylococcus aureus [2] = assay: Antimicrobial activity against Staphylococcus aureus ATCC 29213 assessed as reduction in microbial growth measured after 20 hrs by CLSI based broth microdilution method; assay type: functional; in short: as §1
Streptococcus pneumoniae [3] = assay: Antimicrobial activity against Streptococcus pneumoniae ATCC 49619 assessed as reduction in microbial growth measured after 20 hrs by CLSI based broth microdilution method; assay type: functional
Klebsiella pneumoniae = assay: Antimicrobial activity against Klebsiella pneumoniae ATCC 700603 assessed as reduction in microbial growth measured after 20 hrs by CLSI based broth microdilution method; assay type: functional; in short: as §1
Acinetobacter baumannii = assay: Antimicrobial activity against Acinetobacter baumannii ATCC 19606 assessed as reduction in microbial growth measured after 20 hrs by CLSI based broth microdilution method; assay type: functional; in short: as §1
Pseudomonas aeruginosa = assay: Antimicrobial activity against Pseudomonas aeruginosa ATCC 27853 assessed as reduction in microbial growth measured after 20 hrs by CLSI based broth microdilution method; assay type: functional; in short: as §1
Enterobacter cloacae = assay: Antimicrobial activity against Enterobacter cloacae ATCC 13047 assessed as reduction in microbial growth measured after 20 hrs by CLSI based broth microdilution method; assay type: functional; in short: as §1
Escherichia coli [4] = assay: Antimicrobial activity against Escherichia coli ATCC 25922 assessed as reduction in microbial growth measured after 20 hrs by CLSI based broth microdilution method; assay type: functional; in short: as §1
[5] = tested on: Staphylococcus epidermidis; assay: Antimicrobial activity against Staphylococcus epidermidis ATCC 12228 assessed as reduction in microbial growth measured after 20 hrs by CLSI based broth microdilution method; assay type: functional
[6] = tested on: Staphylococcus saprophyticus; assay: Antimicrobial activity against Staphylococcus saprophyticus ATCC 15305 assessed as reduction in microbial growth measured after 20 hrs by CLSI based broth microdilution method; assay type: functional
Streptococcus pyogenes = assay: Antimicrobial activity against Streptococcus pyogenes ATCC 19615 assessed as reduction in microbial growth measured after 20 hrs by CLSI based broth microdilution method; assay type: functional
Streptococcus agalactiae = assay: Antimicrobial activity against Streptococcus agalactiae ATCC 12386 assessed as reduction in microbial growth measured after 20 hrs by CLSI based broth microdilution method; assay type: functional
Streptococcus pneumoniae [7] = assay: Antimicrobial activity against Streptococcus pneumoniae TCH8431 (HM-145) assessed as reduction in microbial growth measured after 20 hrs by CLSI based broth microdilution method; assay type: functional
Streptococcus pneumoniae [8] = assay: Antimicrobial activity against Streptococcus pneumoniae NP112 (NR-19213) assessed as reduction in microbial growth measured after 20 hrs by CLSI based broth microdilution method; assay type: functional
Streptococcus pneumoniae [9] = assay: Antimicrobial activity against Streptococcus pneumoniae clinical isolate CUHK-X01 assessed as reduction in microbial growth measured after 20 hrs by CLSI based broth microdilution method; assay type: functional
Streptococcus pneumoniae [10] = assay: Antimicrobial activity against Streptococcus pneumoniae clinical isolate CUHK-X02 assessed as reduction in microbial growth measured after 20 hrs by CLSI based broth microdilution method; assay type: functional
Streptococcus pneumoniae [11] = assay: Antimicrobial activity against Streptococcus pneumoniae clinical isolate CUHK-X03 assessed as reduction in microbial growth measured after 20 hrs by CLSI based broth microdilution method; assay type: functional
Streptococcus pneumoniae [12] = assay: Antimicrobial activity against Streptococcus pneumoniae clinical isolate CUHK-X04 assessed as reduction in microbial growth measured after 20 hrs by CLSI based broth microdilution method; assay type: functional
Staphylococcus aureus [13] = assay: Antimicrobial activity against Staphylococcus aureus ATCC 25923 assessed as inhibition of microbial growth at 1 times MIC measured after 2 hrs by time-kill assay; assay type: functional, organism-based
Staphylococcus aureus [14] = assay: Antimicrobial activity against community-associated methicillin-resistant Staphylococcus aureus USA300 assessed as inhibition of microbial growth at 1 times MIC measured after 2 hrs by time-kill assay; assay type: functional, organism-based
In short: (§2)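 S. aureus (ATCC 25923 or CA-MRSA USA300) in log phase suspended at about 1.5×10^6 CFU/mL in CA-MHB containing compound at multiples of MIC, with a drug-free broth control. Cultures held at 37 °C, aerobic, shaking at 180 rpm. Samples taken at 0, 2, 4 and 6 h, 10-fold diluted in PBS and spotted on Columbia blood agar. Colonies counted after overnight 37 °C as CFU/mL. Triplicate.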

Staphylococcus aureus [15] = assay: Antimicrobial activity against Staphylococcus aureus ATCC 25923 assessed as reduction in bacterial count at 1 times MIC measured after 4 to 6 hrs by time-kill assay; assay type: functional, organism-based; conditions: time 4-6 hrs
Staphylococcus aureus [16] = assay: Antimicrobial activity against community-associated methicillin-resistant Staphylococcus aureus USA300 assessed as reduction in bacterial count at 1 times MIC measured after 4 to 6 hrs by time-kill assay; assay type: functional, organism-based; conditions: time 4-6 hrs; in short: as §2
Staphylococcus aureus [17] = assay: Antimicrobial activity against Staphylococcus aureus ATCC 25923 assessed as reduction in bacterial growth at 4 to 16 times MIC measured over 6 hrs by time-kill assay relative to control; assay type: functional; design: scale not given: the % may be the effect or the level left; in short: as §2
Staphylococcus aureus [18] = assay: Antimicrobial activity against Staphylococcus aureus ATCC 25923 measuring eradication of bacteria at 4 to 16 times MIC measured over 6 hrs by time-kill assay; assay type: functional; in short: as §2
Staphylococcus aureus [19] = assay: Antimicrobial activity against Staphylococcus aureus ATCC 25923 assessed as reduction in bacterial count below the detectable threshold at 4 to 16 times MIC measured within 2 hrs by time-kill assay; assay type: functional, organism-based
Staphylococcus aureus [20] = assay: Antimicrobial activity against community-associated methicillin-resistant Staphylococcus aureus USA300 assessed as reduction in bacterial count below the detectable threshold at 4 to 16 times MIC measured after 4 hrs by time-kill assay; assay type: functional, organism-based; in short: as §2
[21] = Inhibition of Bacillus subtilis LgBiT-fused NusG/C-terminal SmBit fused […] CH protein-protein interaction using […] incubated for 20 mins by luminescence based analysis
In short: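 Split-nanoluciferase competition assay with His-tagged proteins expressed in E. coli BL21(DE3) and Ni-purified. C-SmBiT-β'CH (250 nM in PBS) was preincubated with compound for 10 min at 37 °C. N-LgBiT-NusG (250 nM in PBS) was then added and incubated 10 min at 37 °C. Nano-Glo substrate was added and luminescence read. IC50 determined. Triplicate with technical repeats.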

Escherichia coli [22] = assay: Antimicrobial activity against Escherichia coli K12 transformed with pSL103 assessed as reduction in bacterial growth measured after 30 mins; assay type: functional; conditions: K12, 0.5 h
Escherichia coli [23] = assay: Upregulation of cat gene transcription level in Escherichia coli K12 transformed with pSL103 at 1/8 to 1/4 times MIC measured after 30 mins; assay type: functional
In short: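 Cells lysed with lysozyme in TE, total RNA extracted and reverse transcribed. cat transcript quantified by SYBR Green qPCR, 40 cycles, normalised to gyrB by ΔCT. Triplicates, unpaired t-test.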

Bacillus subtilis [24] = assay: Antibacterial activity against Bacillus Subtilis assessed as bacterial transcription by measuring delocalization of GFP-tagged RpoC at 1 time MIC incubated for 30 mins by epifluorescence microscopy based analysis; assay type: functional, organism-based
In short: (§3)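 B. subtilis reporter strains expressing GFP fusions, grown overnight on selective LB agar at 37 °C, then overnight in LB with selective antibiotic and xylose, 37 °C, 180 rpm. Cells mounted on 1.2% agarose, imaged by epifluorescence with 100×/1.45 oil objective, FITC (525/50) filter.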

Bacillus subtilis [25] = assay: Antibacterial activity against Bacillus Subtilis assessed as bacterial transcription by measuring delocalization of NusG at 1 time MIC incubated for 30 mins by epifluorescence microscopy based analysis; assay type: functional, organism-based; in short: as §3
Bacillus subtilis [26] = assay: Antibacterial activity against Bacillus Subtilis assessed as bacterial transcription by measuring delocalization of GFP-tagged RpsB at 1 time MIC incubated for 30 mins by epifluorescence microscopy based analysis; assay type: functional, organism-based; in short: as §3
Bacillus subtilis [27] = assay: Antibacterial activity against Bacillus Subtilis assessed as bacterial transcription by measuring subcellular localization of MreB at 1 time MIC incubated for 30 mins by epifluorescence microscopy based analysis; assay type: functional, organism-based; in short: as §3

OC(CNCCNc1ccccc1C(F)(F)F)CSc1ccc(C(F)(F)F)cc1 (centres undefined)
MIC (Enterococcus faecalis): 8 µg/mL | MIC (Staphylococcus aureus [1]): 4 µg/mL | MIC (Staphylococcus aureus [2]): 4 µg/mL | MIC (Streptococcus pneumoniae [3]): 1 µg/mL | MIC (Klebsiella pneumoniae): > 256 µg/mL | MIC (Acinetobacter baumannii): > 256 µg/mL | MIC (Pseudomonas aeruginosa): > 256 µg/mL | MIC (Enterobacter cloacae): 32 µg/mL | MIC (Escherichia coli [4]): 64 µg/mL | MIC [5]: 8 µg/mL | MIC [6]: 2 µg/mL | MIC (Streptococcus pyogenes): 8 µg/mL | MIC (Streptococcus agalactiae): 16 µg/mL | MIC (Streptococcus pneumoniae [7]): 2 µg/mL | MIC (Streptococcus pneumoniae [8]): 4 µg/mL | MIC (Streptococcus pneumoniae [9]): 1 µg/mL | MIC (Streptococcus pneumoniae [10]): 4 µg/mL | MIC (Streptococcus pneumoniae [11]): 8 µg/mL | MIC (Streptococcus pneumoniae [12]): 2 µg/mL | Activity (Staphylococcus aureus [13]): Active | Activity (Staphylococcus aureus [14]): Active | Activity (Staphylococcus aureus [15]): Active | Activity (Staphylococcus aureus [16]): Active | Activity (Staphylococcus aureus [17]): 100% | Activity (Staphylococcus aureus [18]): <200 CFU/ml | Activity (Staphylococcus aureus [19]): Active | Activity (Staphylococcus aureus [20]): Active | IC50 [21]: 142 µM | MIC (Escherichia coli [22]): 16 µg/mL (≈ 36.5 µM) | Activity (Escherichia coli [23]): Active | Activity (Bacillus subtilis [24]): Active | Activity (Bacillus subtilis [25]): Active | Activity (Bacillus subtilis [26]): Active | Activity (Bacillus subtilis [27]): Active
